PolyA inh = inhibitors of polyadenylation in S. cerevisiae; S. cerevisiae SKY197-pL101 polyadenylation reporter, beta-gal luminescence; efflux-impaired pdr1/pdr3 knockout yeast; score 100 = 6 SD above DMSO; AID 1875; 300,000 tested, 0.02% active; activity score, % at 12 µM;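 active = lowest replicate activity score at least 50, where 100 means six control SD above control mean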;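 also: yeast exposed to compound for 9 h at 30 °C; higher score means more reporter readthrough which indicates perturbed polyadenylation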
DAGLB inhibitor = diacylglycerol lipase beta (human) inhibition; inhibition, % at 5.17 µM; HEK293T DAGLB membrane lysate, EnzChek fluorogenic substrate; 340,000 tested, 0.059% active; Q8NCG7; in the data active = inhibition above about 34%
Tn7 DDE FP = DD(E)-Tn7 binding inhibition, primary FP screen; 370,000 tested, 0.13% active; FP displacement of FITC-Tn7 peptide from fibrin DD(E); 0% = median of compound wells per plate; AID 720508; P02675; inhibition, % at 8.3 µM;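 active = inhibition above the mean of compounds falling within the control limits plus 3 SD of them, cut at about 14% in these data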
Target sequence (P02675 whole entry, looked up): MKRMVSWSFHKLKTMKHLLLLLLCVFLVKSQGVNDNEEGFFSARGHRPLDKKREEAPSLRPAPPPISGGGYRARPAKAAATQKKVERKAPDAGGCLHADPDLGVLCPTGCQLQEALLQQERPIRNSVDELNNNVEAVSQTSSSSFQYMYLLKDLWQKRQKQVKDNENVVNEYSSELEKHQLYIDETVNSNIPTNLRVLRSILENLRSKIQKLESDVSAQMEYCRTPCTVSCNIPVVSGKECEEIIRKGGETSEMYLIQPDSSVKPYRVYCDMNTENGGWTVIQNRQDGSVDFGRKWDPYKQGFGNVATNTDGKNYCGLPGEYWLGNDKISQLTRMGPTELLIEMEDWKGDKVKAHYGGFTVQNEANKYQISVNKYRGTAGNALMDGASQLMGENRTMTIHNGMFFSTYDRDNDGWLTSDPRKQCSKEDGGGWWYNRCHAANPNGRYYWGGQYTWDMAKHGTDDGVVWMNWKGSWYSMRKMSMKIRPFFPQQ
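Test system – human fibrin DD(E) · Times – 10 min preincubation, 3 h with tracer, room temperature · Detection – fluorescence polarization of the labelled Tn7 tracer · Measure – percent inhibition normalized to high-control wells · Benchmarks – high control wells with 10 µM unlabelled Aha-Tn7 peptide (full inhibition) · Repeats – singlicate testing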
DDE Tn6 FP inh = disrupts Tn6 cyclic peptide binding to fibrin D-Dimer-E complex | Fibrin DD(E) TRITC-Tn6 fluorescence polarization displacement | inhibition, % at 8.3 µM | 370,000 tested, 0.21% active;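 active = inhibition above a per-campaign cutoff: mean of compounds within control limits plus 3 SD, cut at about 15% in these data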
SKN-1 block = inhibitors of C. elegans SKN-1. C. elegans VP596 Pgst-4::GFP/RFP ratio, acrylamide-induced, 24 h. inhibition, % at 21.8 µM. 360,000 tested, 0.49% active. AID 624304;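 active = interference check ratio from 0.5 to 1.5 plus GFP to RFP signal ratio inhibition reaching or exceeding a fixed threshold, cut at about 30% in these data, passing the limit was not always enough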
MT1-MMP act inh = MT1-MMP (human) activation inhibition | AID 651647 | GFP/RFP ratio change, % at 20 µM | HT1080 RFP-PRO-GFP cells, GFP/RFP ratio fluorescence, overnight; percent of plate control window, DMSO zero | P50281 | 360,000 tested, 0.061% active;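 active = GFP/RFP ratio change of at least 30% with cell ATP level not reduced by more than half and red fluorescence within 50% of control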
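Assay system – RFP-PRO-GFP reporter HT1080 cells · Compound dosing – single dose of 20 µM compound, 1% DMSO final · Incubation – overnight compound exposure at 37 °C · Measure – GFP/RFP fluorescence ratio · Benchmarks – DMSO wells and RFP-L50D-GFP cells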
Each line names hits and unclear results; the compound was inactive in the other large screens. In the library only some 0.9% were active in any assay of this set; here they are far more common.

COc1ccc(C(C)=O)cc1CN1C(=O)C(C)ON=C1c1ncccc1C (centres undefined)	none (no result: PolyA inh, DAGLB inhibitor)
CC(=O)NS(=O)(=O)c1ccc(Nc2ccc([N+](=O)[O-])c3nonc23)cc1	SKN-1 block 35.4
CCN(CC)c1ccc(N=Cc2ccccc2[N+](=O)[O-])cc1	MT1-MMP act inh 52
Cc1cccc(NC(=S)N/N=C/c2ccc([N+](=O)[O-])s2)c1	SKN-1 block 43.5
O=C(NCc1ccc2c(c1)OCO2)C(=O)NCC1OCCCN1S(=O)(=O)c1cc(F)ccc1F (centres undefined)	none
COC(=O)c1ccc(CSc2nc(N)cc(N)n2)cc1	none
COc1ccc(Nc2c(-c3cc4ccccc4o3)nc3nc(C)cc(C)n23)cc1	none (no result: PolyA inh, DAGLB inhibitor)
COc1cc(C=NNC(=O)CN2CCN(Cc3ccc(C)cc3)CC2)cc(OC)c1O	none (no result: PolyA inh, DAGLB inhibitor, SKN-1 block, MT1-MMP act inh)
O=C(COC(=O)C12CC3CC(CC(O)(C3)C1)C2)Nc1cccc(Br)c1	SKN-1 block 37.7 (no result: PolyA inh)
CC1(OC(=O)c2cccs2)C(=O)C=C2C=C(C3CC3)OC=C2C1=O (centres undefined)	none
COc1ccc(C(C)=O)cc1CN1C(=O)C(C)ON=C1c1cccc(C(F)(F)F)c1 (centres undefined)	SKN-1 block 35 (no result: PolyA inh, DAGLB inhibitor)
CN(C(=O)c1ccco1)c1nc(-c2ccccc2)cs1	SKN-1 block 40.1
CCCN1CCS(=O)(=O)N(Cc2cn(CC(=O)OCC)nn2)C(C(=O)OC)C1 (centres undefined)	none (no result: PolyA inh, DAGLB inhibitor, SKN-1 block, MT1-MMP act inh)
O=c1ccc2cc3c4c(c2o1)CCCN4CCC3	Tn7 DDE FP 23
CCOc1ccc(-c2nn(-c3ccccc3)cc2/C=C(\C#N)S(=O)(=O)c2ccccc2)cc1C	SKN-1 block 41.5
CC(NC(=O)N1CCOCC1)c1ccccc1 (centres undefined)	none
O=C(COC(=O)Cc1ccc(S(=O)(=O)N2CCOCC2)s1)Nc1ccc2c(c1)OCO2	PolyA inh 105.7
O=c1oc2c3c4c(cc2s1)CCCN4CCC3	none
N#C/C(=C\c1cn(-c2ccccc2)nc1-c1ccccc1)S(=O)(=O)c1ccccc1	none
O=[N+]([O-])c1ccc(Nc2ccccc2)c2nonc12	SKN-1 block 35.1
Cn1ccnc1C(O)c1ccccc1 (centres undefined)	none
Cc1cc(C(=O)CSc2nnc(C3COc4ccccc4O3)n2C)c(C)n1-c1ccc(F)cc1 (centres undefined)	SKN-1 block 47.7
CC(C)NC(=O)c1cc2c(=O)n3ccccc3nc2s1	none
CC(C(=O)N1CCOCC1)N1C(=O)c2ccccc2C1=O (centres undefined)	none
O=C(Nc1ccc(OC(F)F)c(Cl)c1)c1ccccn1	SKN-1 block 59
Cc1ccc(C)c(NC(=O)c2sc(Cl)nc2-c2ccccc2)c1	SKN-1 block 48
COC(=O)[C@]12C[C@H](CC(=O)NCc3ccccc3)C(=O)N(Cc3ccco3)C1=C[C@H](C(C)C)O[C@@H]2C1CC1	none (no result: PolyA inh, DAGLB inhibitor, SKN-1 block, MT1-MMP act inh)
CCCC1CCC2(CC1)CCC2OC(=S)Nc1ccc(N(C)C)cc1 (centres undefined)	none (no result: PolyA inh, DAGLB inhibitor, SKN-1 block, MT1-MMP act inh)
CC/C(=C\c1ccc(N(C)C)cc1)c1ccncc1	SKN-1 block 66.7 (no result: PolyA inh)
CSCCCNC(=O)c1cn(C(C)c2ccccc2)nn1 (centres undefined)	none (no result: PolyA inh, DAGLB inhibitor, SKN-1 block, MT1-MMP act inh)
CCOC(=O)[C@]12CCCCC/C=C\1N(Cc1ccc(OC)cc1)C(=O)[C@H]2CC(=O)N1CCN(C(=O)c2ccco2)CC1	none (no result: PolyA inh, DAGLB inhibitor, SKN-1 block, MT1-MMP act inh)
Clc1ccc2nc(N3CCCCC3)sc2c1	SKN-1 block 57.3
CC(=O)OCCCN1C(=O)CCC12CCC(C)CC2 (centres undefined)	none (no result: PolyA inh, DAGLB inhibitor, SKN-1 block, MT1-MMP act inh)
O=C(/C=C/c1ccc(Cl)cc1Cl)NC(=S)Nc1ccccn1	SKN-1 block 38
COC(=O)c1cc2sccc2n1Cc1ccc(C)cc1	SKN-1 block 37.5
Cn1c2ccccc2c2cc(C(=O)OCC(=O)N3CC(=O)Nc4ccccc43)sc21	SKN-1 block 46
CCOC(=O)c1cc2cc3ccccc3cc2[nH]1	SKN-1 block 39.7 (no result: PolyA inh)
CC(=O)N[C@@H](C)CCc1ccc(Oc2ccc(OC(C)C)nc2)cc1	none (no result: PolyA inh, DAGLB inhibitor, SKN-1 block, MT1-MMP act inh)
C=CCN1C(=O)[C@@H](CC(=O)NCCCOC)[C@]2(C(=O)OCC)CCCCC/C=C/12	none (no result: PolyA inh, DAGLB inhibitor, SKN-1 block, MT1-MMP act inh)
Cc1ccc2nc(-c3cccc(Cl)c3)c(Cc3ccsc3)n2c1	none (no result: PolyA inh, DAGLB inhibitor, SKN-1 block, MT1-MMP act inh)
CCCN1C(=O)/C(=C/c2ccc(N3CCCC3)c(C)c2)NC1=S	SKN-1 block 46
O=c1cc(N2CCN(c3cccc(C(F)(F)F)c3)CC2)[nH]c(=O)n1C1CCCCC1	none (no result: PolyA inh, DAGLB inhibitor, SKN-1 block, MT1-MMP act inh)
C(/C=C/c1ccccn1)=C\c1ccccc1	SKN-1 block 63.8
CC(C(=O)N1CCN(C)CC1)N1C(=O)c2ccccc2C1=O (centres undefined)	SKN-1 block 36
O=C(/C=C/Nc1ccc(Br)cc1F)c1ccco1	SKN-1 block 76.4
O=C(Nc1ccc(F)cc1)Nc1ccc(N2CCOCC2)c2nonc12	none
CC(NC(=O)c1cc(Br)ccc1Cl)c1ccccc1 (centres undefined)	none
Nc1ncc(-c2ccc(-c3ccccc3)cc2F)cc1-c1ccccc1F	SKN-1 block 40.4 (no result: PolyA inh, DAGLB inhibitor)
O=C1c2ccccc2OC2(C=Cc3ccccc3O2)N1Cc1ccccc1 (centres undefined)	SKN-1 block 39.9
C=CCN(CC=C)CC(O)CN(c1cc([N+](=O)[O-])ccc1OC)S(=O)(=O)c1ccccc1 (centres undefined)	SKN-1 block 38
C=CCN(C)CC#Cc1ccc(F)cc1	none (no result: PolyA inh, DAGLB inhibitor, SKN-1 block, MT1-MMP act inh)
Cc1cc(F)ccc1S(=O)(=O)N1CCCOC1CNC(=O)C(=O)NCc1ccc2c(c1)OCO2 (centres undefined)	SKN-1 block 36.5
N=C1C=CC(=C(c2ccc(N)cc2)c2ccc(N)cc2)C=C1	SKN-1 block 59.7 (no result: PolyA inh)
COc1cc(CNC(C)c2ccccc2)cc(Br)c1OCc1ccc(F)cc1 (centres undefined)	SKN-1 block 66
COc1ccc(Cl)cc1S(=O)(=O)N1CCN(C(=O)CSc2nc3ccccc3nc2N2CCCC2)CC1	none (no result: PolyA inh, DAGLB inhibitor, SKN-1 block, MT1-MMP act inh)
COc1ccc(C(C(=O)N(C)C2CCCC2)N(Cc2ccc(F)cc2)C(=O)c2csc(-c3ccccc3)n2)cc1OC (centres undefined)	none (no result: PolyA inh, DAGLB inhibitor, SKN-1 block, MT1-MMP act inh)
NS(=O)(=O)c1ccc(NC(=O)Cc2cccs2)cc1	none
CCN(C(=O)c1ccco1)c1nc(-c2ccc(OC)cc2)cs1	SKN-1 block 45.6
CCCCOC(=O)c1ccc(NC(=O)/C=C/c2cccs2)cc1	SKN-1 block 37
O=C(/C=C/Nc1ccc(F)c(Cl)c1)c1ccco1	SKN-1 block 75.4
CCOc1ccc(Nc2ccc([N+](=O)[O-])c3nonc23)cc1	SKN-1 block 36.7
CCCCOC(=O)c1ccc(NC(=S)NC(=O)c2ccco2)cc1	none
Cc1[nH]c2ccccc2c1SCCN	none
CC(=O)c1ccc(OCc2cc(C(=O)NC(C)c3cnn(C)c3)no2)cc1 (centres undefined)	none
Cc1c(S(=O)(=O)N2CCN(c3cccc(Cl)c3)CC2)c(=O)n(C)c(=O)n1C	none
CCn1c2ccc(F)cc2c2nc3ccccc3nc21	SKN-1 block 39.9

Assay outcomes from PubChem.
